We go through 14 compounds from ChEMBL document CHEMBL1157363, “Inhibition of isolated Mycobacterium tuberculosis fatty acid synthase I by pyrazinamide analogs” (Antimicrob Agents Chemother, 2007).

The source made the active and inactive calls. The calls are words filed in the database; no cut-off is given here.

The nature of assay [1]: Inhibition of Mycobacterium tuberculosis fatty acid synthase 1 expressed in Mycobacterium smegmatis mc2 2700 assessed as NADPH oxidation at 100 uM of NADPH by spectrophotometry. The method in brief:
(§1)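 Purified Mtb FASI (from M. smegmatis Δfas1 attB::Mtb fas1, ammonium sulfate, DE52, gel filtration), 1–3 μg in 1 ml: 50 μM acetyl-CoA, 40 μM malonyl-CoA, 100 μM NADPH, 5 mM DTT, 400 mM potassium phosphate pH 7.4; inhibitor in DMSO (≤0.05 ml/ml). Linear A340 decrease over 10 min at 37°C; IC50 from Dixon plot x-intercept at 100 μM NADPH.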

The subject of assay [2] is Mycobacterium tuberculosis. Put plainly: Inhibition of Mycobacterium tuberculosis fatty acid synthase 1 expressed in Mycobacterium smegmatis mc2 2700 assessed as [2-14C]]malonyl-CoA incorporation into fatty acid at 6000 uM.
Assay [3] deals with Mycobacterium tuberculosis. As to the kind of experiment: Inhibition of Mycobacterium tuberculosis fatty acid synthase 1 expressed in Mycobacterium smegmatis mc2 2700 assessed as NADPH oxidation by spectrophotometry. The method in brief: as §1
Assay [4] relates to Mycobacterium tuberculosis. As to the kind of experiment: Inhibition of Mycobacterium tuberculosis fatty acid synthase 1 expressed in Mycobacterium smegmatis mc2 2700 assessed as [2-14C]]malonyl-CoA incorporation into fatty acid at 3000 uM.
Assay [5] is described as follows: Inhibition of Mycobacterium tuberculosis fatty acid synthase 1 expressed in Mycobacterium smegmatis mc2 2700 assessed as NADPH oxidation using variable concentration of NADPH by spectrophotometry.
For assay [6], the system named is Mycobacterium tuberculosis. As to the kind of experiment: Inhibition of Mycobacterium tuberculosis fatty acid synthase 1 expressed in Mycobacterium smegmatis mc2 2700 assessed as NADPH oxidation upto 100 mM by spectrophotometry. The method in brief: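 NADPH oxidation by purified Mtb FASI (1–3 μg/ml), 50 μM acetyl-CoA, 40 μM malonyl-CoA, 100 μM NADPH, 5 mM DTT, 400 mM potassium phosphate pH 7.4, 37°C, A340 decrease over 10 min; inhibitor added from DMSO at up to 100 mM, percent inhibition read.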

What is called IC50 is the concentration at which inhibition is half-maximal. The inhibition is how much of the control response was suppressed. `CCCOC(=O)c1cnc(F)cn1`: the IC50 in assay [1] was found to be 1.5 µM. Moreover, the inhibition in assay [2] was found to be 66%.

Consider `CC(C)(C)NC(=O)c1cnc(Cl)cn1`, for which the IC50 in assay [1] was determined as 8.7 µM.

As usually defined, the Ki is a measure of affinity in units of concentration, obtained from inhibition or displacement. In the case of `NC(=O)c1cnc(Cl)cn1`, the Activity result in assay [3] is “Dose-dependent effect”. Moreover, the inhibition in assay [4] amounted to 39%. Moreover, in assay [5], the half-maximal inhibitory concentration (IC50) worked out at 151 µM and the Ki was 55 µM. Also, the half-maximal inhibitory concentration (IC50) in assay [1] stood at 15.1 µM.

`CC(C)(C)OC(=O)c1cnc(Cl)cn1`: in assay [1], the IC50 stood at 15.1 µM.

For the compound `CC[C@@H](CO)NCCN[C@@H](CC)CO`, the outcome in assay [2] was inactive.

`CCCOC(=O)c1cnccn1`: the inhibition in assay [4] was found to be 6%; in assay [2] it was 37%. Besides, the IC50 in assay [1] was 1720 µM.

Turning to `CC(C)(C)OC(=O)c1cnc(F)cn1`, the IC50 in assay [1] was 4.3 µM.

On to `CCCOC(=O)c1cnc(Cl)cn1`, for which the IC50 in assay [1] was found to be 5.9 µM. In addition, the inhibition in assay [2] came to 66%.

As to `NC(=O)c1ccccc1`, the inhibition in assay [6] amounted to 15%.

For the compound `CC(C)(C)OC(=O)c1cnccn1`, in assay [1], the IC50 came to 1360 µM.

Turning to `O=C(O)c1cnccn1`, the Activity entry in assay [3] was “Dose-dependent effect”. Also, the inhibition in assay [4] is 6%; in assay [2], 37%.

As to `C/C=C/C/C=C/CCC(=O)[C@H]1O[C@H]1C(N)=O`, the outcome in assay [4] was inactive. Further, in assay [2], the inhibition was determined as 62%.

Consider `NC(=O)c1cnccn1` [PYRAZINAMIDE], for which the Activity entry in assay [3] is “Dose-dependent effect”. For the same compound, the results for the inhibition in assay [4] and in assay [2] were 6% and 37%, respectively. In addition, the IC50 in assay [5] and in assay [1] was 8930 µM throughout. The Ki in assay [5] turned out to be 2570 µM.

For the compound `CCCNC(=O)c1cnc(Cl)cn1`, the values for the inhibition in assay [4] and in assay [2] were 6% and 37%, respectively. For the same compound, the concentration for half-maximal inhibition (IC50) in assay [1] came out at 8.1 µM.
